{"source": "ChEMBL document CHEMBL1141227", "about": "“Rhodamine-labeled 2beta-carbomethoxy-3beta-(3,4-dichlorophenyl)tropane analogues as high-affinity fluorescent probes for the dopamine transporter” (J Med Chem, 2005)", "format_in_all_cases": "cell-based, COS-7", "key": {"[1]": {"molecular_target": "T1, Sodium-dependent dopamine transporter (Homo sapiens, UniProt Q01959)", "T1 sequence (Q01959 whole entry)": "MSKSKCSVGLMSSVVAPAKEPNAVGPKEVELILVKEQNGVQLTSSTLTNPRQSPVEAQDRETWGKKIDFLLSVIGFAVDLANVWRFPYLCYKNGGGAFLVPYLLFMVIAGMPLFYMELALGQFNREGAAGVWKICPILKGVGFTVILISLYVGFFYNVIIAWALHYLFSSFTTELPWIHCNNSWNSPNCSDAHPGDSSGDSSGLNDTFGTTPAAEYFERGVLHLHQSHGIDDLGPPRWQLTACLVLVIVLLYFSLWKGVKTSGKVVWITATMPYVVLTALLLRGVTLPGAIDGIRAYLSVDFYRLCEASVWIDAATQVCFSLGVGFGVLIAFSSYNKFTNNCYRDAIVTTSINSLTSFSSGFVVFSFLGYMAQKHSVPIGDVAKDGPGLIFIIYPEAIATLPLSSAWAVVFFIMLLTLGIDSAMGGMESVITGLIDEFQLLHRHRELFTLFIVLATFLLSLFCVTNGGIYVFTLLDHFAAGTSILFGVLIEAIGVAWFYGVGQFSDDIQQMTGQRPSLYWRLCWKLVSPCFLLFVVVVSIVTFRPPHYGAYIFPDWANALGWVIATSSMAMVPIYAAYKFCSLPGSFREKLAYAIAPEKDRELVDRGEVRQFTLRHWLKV", "assay": "Displacement of [3H]dopamine from human DAT expressed in COS7 cells", "summary_of_the_method": "(§1)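 Ki derived from inhibition of radiolabelled substrate uptake into COS-7 cells transiently expressing hDAT or hNET ([3H]dopamine) or hSERT ([3H]5-HT). […] Three to six experiments in triplicate, mean with SE interval.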"}, "[2]": {"molecular_target": "Sodium-dependent noradrenaline transporter (Homo sapiens, UniProt P23975)", "sequence (P23975 whole entry)": "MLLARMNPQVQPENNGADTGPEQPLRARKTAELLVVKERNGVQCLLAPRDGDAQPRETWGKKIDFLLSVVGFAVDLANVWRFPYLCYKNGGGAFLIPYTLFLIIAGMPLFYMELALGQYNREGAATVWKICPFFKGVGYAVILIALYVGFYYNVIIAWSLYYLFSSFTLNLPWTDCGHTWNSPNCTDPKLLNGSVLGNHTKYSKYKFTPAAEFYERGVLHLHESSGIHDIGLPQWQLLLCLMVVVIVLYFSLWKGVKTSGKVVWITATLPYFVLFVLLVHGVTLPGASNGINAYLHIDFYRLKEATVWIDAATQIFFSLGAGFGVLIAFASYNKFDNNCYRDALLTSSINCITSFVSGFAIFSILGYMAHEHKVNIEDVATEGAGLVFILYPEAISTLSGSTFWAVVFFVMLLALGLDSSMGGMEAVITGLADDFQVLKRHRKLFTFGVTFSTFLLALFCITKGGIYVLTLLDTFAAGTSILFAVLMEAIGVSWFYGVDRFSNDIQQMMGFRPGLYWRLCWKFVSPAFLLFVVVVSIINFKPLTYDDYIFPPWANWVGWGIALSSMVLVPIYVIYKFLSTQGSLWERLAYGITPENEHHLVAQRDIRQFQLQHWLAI", "assay": "Displacement of [3H]dopamine from human NET expressed in COS7 cells", "summary_of_the_method": "as §1"}, "[3]": {"molecular_target": "Sodium-dependent serotonin transporter (Homo sapiens, UniProt P31645)", "sequence (P31645 whole entry)": "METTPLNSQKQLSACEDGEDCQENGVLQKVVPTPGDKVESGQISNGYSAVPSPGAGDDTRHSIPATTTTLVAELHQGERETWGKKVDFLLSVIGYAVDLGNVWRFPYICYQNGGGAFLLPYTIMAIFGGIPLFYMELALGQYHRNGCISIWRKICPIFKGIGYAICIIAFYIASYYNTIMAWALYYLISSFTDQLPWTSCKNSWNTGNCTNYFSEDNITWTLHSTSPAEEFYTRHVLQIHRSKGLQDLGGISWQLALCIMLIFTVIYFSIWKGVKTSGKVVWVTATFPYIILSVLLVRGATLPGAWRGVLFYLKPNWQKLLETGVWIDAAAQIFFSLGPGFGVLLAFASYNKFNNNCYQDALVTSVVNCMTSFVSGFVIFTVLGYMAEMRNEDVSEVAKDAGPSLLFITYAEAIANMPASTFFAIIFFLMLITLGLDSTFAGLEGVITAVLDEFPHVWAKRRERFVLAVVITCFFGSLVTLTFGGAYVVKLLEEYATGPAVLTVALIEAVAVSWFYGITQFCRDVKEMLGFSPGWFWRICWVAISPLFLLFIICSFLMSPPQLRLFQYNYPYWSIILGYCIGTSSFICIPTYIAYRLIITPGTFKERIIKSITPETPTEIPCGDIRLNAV", "assay": "Displacement of [3H]5HT from human SERT expressed in COS7 cells", "summary_of_the_method": "as §1"}, "[4]": {"molecular_target": "T1, Sodium-dependent dopamine transporter", "assay": "Displacement of [3H]CFT from human DAT expressed in COS7 cells", "summary_of_the_method": "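Competition binding on intact COS-7 cells transiently expressing hDAT, with [3H]CFT (2β-carbomethoxy-3β-(4-fluorophenyl)tropane) as radioligand. Ki from nonlinear regression, using a KD for [3H]CFT determined in parallel. Mean of two to three experiments in triplicate, with SE interval.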"}}, "data": [{"compound": "CCN(CC)c1ccc2c(-c3ccc(S(=O)(=O)NCCCCCC(=O)NCCN4C5CCC4[C@@H](C(=O)OC)[C@@H](c4ccc(Cl)c(Cl)c4)C5)cc3S(=O)(=O)[O-])c3ccc(=[N+](CC)CC)cc-3oc2c1", "note": "(some centres undefined)", "values": [{"measurement": "Ki", "setting": "[1]", "value": 62, "unit": "nM"}, {"measurement": "Ki", "setting": "[2]", "value": 194, "unit": "nM"}, {"measurement": "Ki", "setting": "[3]", "value": 392, "unit": "nM"}, {"measurement": "Ki", "setting": "[4]", "value": 18, "unit": "nM"}]}, {"compound": "CCN(CC)c1ccc2c(-c3ccc(S(=O)(=O)NCCCCCC(=O)NCCOC(=O)[C@@H]4C5CCC(C[C@@H]4c4ccc(Cl)c(Cl)c4)N5C)cc3S(=O)(=O)[O-])c3ccc(=[N+](CC)CC)cc-3oc2c1", "note": "(some centres undefined)", "values": [{"measurement": "Ki", "setting": "[1]", "value": 72, "unit": "nM"}, {"measurement": "Ki", "setting": "[2]", "value": 177, "unit": "nM"}, {"measurement": "Ki", "setting": "[3]", "value": 1490, "unit": "nM"}, {"measurement": "Ki", "setting": "[4]", "value": 27, "unit": "nM"}]}, {"compound": "COC(=O)[C@@H]1C2CCC(C[C@@H]1c1ccc(Cl)c(Cl)c1)N2C", "note": "(some centres undefined)", "values": [{"measurement": "Ki", "setting": "[1]", "value": 2.3, "unit": "nM"}, {"measurement": "Ki", "setting": "[2]", "value": 5, "unit": "nM"}, {"measurement": "Ki", "setting": "[3]", "value": 12, "unit": "nM"}, {"measurement": "Ki", "setting": "[4]", "value": 0.2, "unit": "nM"}]}, {"compound": "COC(=O)[C@@H]1C2CCC(C[C@@H]1c1ccc(Cl)c(Cl)c1)N2CCNC(=O)CCCN1CCCc2cc3c(cc21)C(C)(C)C1=CC(=[N+](C)C)C=CC1=C3", "note": "(some centres undefined)", "values": [{"measurement": "Ki", "setting": "[1]", "value": 250, "unit": "nM"}, {"measurement": "Ki", "setting": "[2]", "value": 308, "unit": "nM"}, {"measurement": "Ki", "setting": "[3]", "value": 227, "unit": "nM"}, {"measurement": "Ki", "setting": "[4]", "value": 50, "unit": "nM"}]}, {"compound": "CCN(CC)c1ccc2c(-c3ccc(S(=O)(=O)NC[C@H]4CC[C@H](C(=O)NCCN5C6CCC5[C@@H](C(=O)OC)[C@@H](c5ccc(Cl)c(Cl)c5)C6)CC4)cc3S(=O)(=O)[O-])c3ccc(=[N+](CC)CC)cc-3oc2c1", "note": "(some centres undefined)", "values": [{"measurement": "Ki", "setting": "[1]", "value": 436, "unit": "nM"}, {"measurement": "Ki", "setting": "[2]", "value": 627, "unit": "nM"}, {"measurement": "Ki", "setting": "[3]", "value": 705, "unit": "nM"}]}]}
